Pf Dd2 inh: P. falciparum Dd2 growth inhibitors, primary screen, SYBR Green fluorescence, single dose replicates. 94,000 tested, 2.3% active. activity change, % at 10 µM. AID 1159554, 2015. 72 h; stronger effect = lower value; in the data active = activity change below about -80%; inconclusive = no clear call, values can overlap the other calls
GASC1 inh: inhibitors of GASC-1 (KDM4C) histone demethylase, primary screen, biochemical, single concentration HTS. Lysine-specific demethylase 4C (Homo sapiens), Q9H3R0. GST-KDM4C 2-372, H3K9me3 peptide, LANCE TR-FRET. inhibition, % at 12.5 µM. 96,000 tested, 0.15% active;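 active = mean replicate inhibition above about 25%, with at least 55% of replicates also reaching it, limit read from the data, passing the limit was not always enough; inconclusive = only one of those two conditions met; inactive = neither condition met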
Target sequence (Q9H3R0 2-372 limits assumed): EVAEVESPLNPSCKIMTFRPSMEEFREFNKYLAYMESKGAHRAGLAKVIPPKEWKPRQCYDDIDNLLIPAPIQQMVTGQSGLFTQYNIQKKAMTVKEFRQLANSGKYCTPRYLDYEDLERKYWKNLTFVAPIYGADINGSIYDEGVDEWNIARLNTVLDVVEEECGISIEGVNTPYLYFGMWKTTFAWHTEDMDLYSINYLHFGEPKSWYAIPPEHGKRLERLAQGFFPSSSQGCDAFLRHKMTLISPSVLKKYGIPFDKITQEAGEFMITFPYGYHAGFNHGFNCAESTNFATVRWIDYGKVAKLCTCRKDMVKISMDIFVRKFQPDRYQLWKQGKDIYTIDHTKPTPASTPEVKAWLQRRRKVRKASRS
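System: N-terminal GST-fused human GASC-1 (KDM4C) fragment, residues 2-372; amount: enzyme final amount 10 nM; incubation: reaction 30 min RT, detection step 1 h RT; medium: HEPES buffer, pH 7.5, plus ascorbate; technique: LANCE TR-FRET, Eu antibody, ULight-streptavidin, EDTA, ex 340 nm, em 618/671 nm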
T cruzi growth-1: T. cruzi intracellular proliferation inhibitors, primary screen, cell-based, beta-gal Tulahuen parasites, NIH3T3 host, luminescence; 77,000 tested, 5.9% active; inhibition, % at 8.34 µM; T. cruzi beta-gal in NIH3T3, GalScreen luminescence, 90 h;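 active = mean inhibition above about 93%, with at least 55% of replicates each passing it, limit read from the data, passing the limit was not always enough; inconclusive = only one of those two conditions holds; inactive = neither condition holds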
IDH1 R132H inh: inhibitors of IDH1 R132H reductase, primary screen, biochemical, plate reader, single point; diaphorase/resazurin fluorescence, 60 min; inhibition, % at 10 µM; 70,000 tested, 0.18% active; in the data active = inhibition above about 34%; inconclusive = no clear call, values can overlap the other calls; inactive = below about 11%
Target sequence (O75874 whole entry R132H): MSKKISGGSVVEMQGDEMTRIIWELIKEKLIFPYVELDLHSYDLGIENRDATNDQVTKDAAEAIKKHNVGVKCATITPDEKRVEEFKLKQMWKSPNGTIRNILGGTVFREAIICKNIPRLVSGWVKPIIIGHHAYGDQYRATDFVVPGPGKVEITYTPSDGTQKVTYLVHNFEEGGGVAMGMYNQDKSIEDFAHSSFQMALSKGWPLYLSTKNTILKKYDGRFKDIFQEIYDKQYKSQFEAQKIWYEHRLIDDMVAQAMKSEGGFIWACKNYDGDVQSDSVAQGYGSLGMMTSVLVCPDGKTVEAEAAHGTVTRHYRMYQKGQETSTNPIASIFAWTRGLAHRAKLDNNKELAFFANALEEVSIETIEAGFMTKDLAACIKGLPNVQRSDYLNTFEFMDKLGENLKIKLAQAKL
T cruzi growth-2: T. cruzi intracellular proliferation inhibitors, confirmation, cell-based, NIH3T3 host, beta-gal parasite, luminescence, cherry-pick. shares compounds with T cruzi growth-1. T. cruzi beta-gal in NIH3T3, GalScreen luminescence, 90 h. inhibition, % at 8.35 µM. 5,600 tested, 72% active;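 active = mean replicate inhibition above about 95% and at least 55% of replicates individually reaching it, limit read from the data; inconclusive = only one of the two criteria is met; inactive = neither criterion is met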
T cruzi growth-3: inhibitors of intracellular T. cruzi replication, confirmation, NIH3T3 host cells, beta-gal parasites, cherry-pick, set 2. inhibition, % at 2.09 µM. 5,600 tested, 21% active. shares compounds with T cruzi growth-1. T. cruzi beta-gal in NIH3T3, GalScreen luminescence, 90 h;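 active = mean inhibition above about 95%, with at least 55% of replicates also reaching it, limit read from the data; inconclusive = meets just one of the two conditions; inactive = meets neither condition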
NIH3T3 tox: cytotoxicity in mouse NIH/3T3 fibroblasts, confirmation, cytotoxicity control for T. cruzi proliferation inhibitor project, cell-based, cherry-pick, single point; shares compounds with T cruzi growth-1; NIH/3T3 viability, CellTiter-Glo ATP luminescence, 90 h; cytotoxicity (signal decrease), % at 8.35 µM; 5,600 tested, 14% active;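 active = mean signal decrease across replicates above about 35% based on untreated-well scatter, with enough replicates individually passing, limit read from the data; inconclusive = no rule stated though some were filed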
NIH3T3 tox 2: NIH/3T3 fibroblast cytotoxicity, confirmation, cytotoxicity control, cell-based, cherry-pick, single point, set 2; shares compounds with T cruzi growth-1; NIH/3T3 viability, CellTiter-Glo ATP luminescence, 90 h; inhibition, % at 24.9 µM; 5,600 tested, 56% active; AID 651744, 2012;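 active = mean loss of cell viability signal at or above a set limit, and enough replicates individually reaching it; inconclusive = meets only the mean limit or only the replicate share; inactive = meets neither condition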
Large screens that a line does not name were inactive (follow-up assays come after a bar, where shown). Only some compounds are listed: those with a hit (about 5.8% of all), similar ones and a draw of the others.

C[C@@H]1CN([C@@H](C)CO)S(=O)(=O)c2ccc(C3=CCCCC3)cc2O[C@H]1CN(C)C(=O)C1CCCCC1	T cruzi growth-1 117.8 | T cruzi growth-2 104.1 | T cruzi growth-3 inactive | NIH3T3 tox inactive | NIH3T3 tox 2 96.4
C[C@H]1CCCCO[C@H](CN(C)S(=O)(=O)c2ccc(Cl)cc2)[C@@H](C)CN([C@@H](C)CO)C(=O)c2cc(NC(=O)c3ccncc3)ccc2O1	none
O=C(c1ccc(F)cc1)N1CC[C@@H]2[C@H]1c1cc(C3=CCCCC3)ccc1N[C@@H]2CO	none (no result: IDH1 R132H inh)
C/C=C/c1ccc2c(c1)O[C@H](CN(C)C(=O)Nc1ccc(C(F)(F)F)cc1)[C@@H](C)CN([C@@H](C)CO)S2(=O)=O	T cruzi growth-1 101 | T cruzi growth-2 inactive | T cruzi growth-3 inactive | NIH3T3 tox 73 | NIH3T3 tox 2 98
C[C@@H]1CN([C@H](C)CO)C(=O)c2cc(NC(=O)Nc3cccc4ccccc34)ccc2O[C@@H](C)CCCCO[C@@H]1CN(C)Cc1ccncc1	none (no result: IDH1 R132H inh)
CCCC#Cc1ccc2c(c1)O[C@H](CN(C)C(=O)c1ccccc1F)[C@H](C)CN([C@@H](C)CO)S2(=O)=O	none
COc1ccc(NC(=O)C2=C(C)NC(=O)NC2c2cc(OC)ccc2OC)c(OC)c1 (stereo unspecified)	none (no result: Pf Dd2 inh, GASC1 inh, T cruzi growth-1)
C/C=C/c1ccc2c(c1)O[C@@H](CN(C)C(=O)Nc1ccc(F)cc1)[C@@H](C)CN([C@H](C)CO)S2(=O)=O	none
CC(C)NC(=O)N(C)C[C@H]1Oc2c(NC(=O)Nc3ccc(C(F)(F)F)cc3)cccc2C(=O)N([C@@H](C)CO)C[C@@H]1C	T cruzi growth-1 inconclusive (no result: IDH1 R132H inh) | T cruzi growth-2 inactive | T cruzi growth-3 inactive | NIH3T3 tox inactive | NIH3T3 tox 2 57
CCCN(C)C[C@H]1Oc2cc(C#Cc3cccc(F)c3)ccc2S(=O)(=O)N([C@H](C)CO)C[C@@H]1C	T cruzi growth-1 110 (no result: Pf Dd2 inh) | T cruzi growth-2 112 | T cruzi growth-3 inactive | NIH3T3 tox inactive | NIH3T3 tox 2 104
Cc1ccc(S(=O)(=O)N(C)C[C@H]2Oc3cc(-c4cccc(F)c4)ccc3S(=O)(=O)N([C@H](C)CO)C[C@@H]2C)cc1	T cruzi growth-1 126.5 | T cruzi growth-2 105.0 | T cruzi growth-3 inactive | NIH3T3 tox 36.1 | NIH3T3 tox 2 inactive
C[C@@H]1CCCCO[C@H](CN(C)S(=O)(=O)c2ccc(F)cc2)[C@H](C)CN([C@H](C)CO)C(=O)c2cc(NC(=O)C3CCCCC3)ccc2O1	T cruzi growth-1 inconclusive | T cruzi growth-2 111.9 | T cruzi growth-3 inactive | NIH3T3 tox inactive | NIH3T3 tox 2 inactive
C/C=C/C#CC#C[C@@H](O[C@@H]1O[C@H](CO)[C@@H](O)[C@H](O)[C@H]1O)[C@H](O)/C=C/CCCO	none (no result: Pf Dd2 inh, GASC1 inh, T cruzi growth-1)
C[C@H](CO)N1C[C@H](C)[C@H](CN(C)Cc2ccc(C(F)(F)F)cc2)Oc2c(NC(=O)c3ccncc3)cccc2C1=O	T cruzi growth-1 inconclusive | T cruzi growth-2 inactive | T cruzi growth-3 inactive | NIH3T3 tox inactive | NIH3T3 tox 2 inactive
COc1ccc(OC(C)C(=O)Nc2cc(C)c(Cl)cc2OC)cc1 (stereo unspecified)	none (no result: Pf Dd2 inh, GASC1 inh, T cruzi growth-1)
O=S(=O)(c1ccc(F)cc1)N1CCCCN2[C@H](C1)[C@H](c1ccc(-c3ccccc3F)cc1)[C@@H]2CO	T cruzi growth-1 108.1 (no result: GASC1 inh, IDH1 R132H inh) | T cruzi growth-2 104.7 | T cruzi growth-3 105.0 | NIH3T3 tox inactive | NIH3T3 tox 2 101.7
COc1ccc(CN(C)C[C@@H]2OCCCC[C@@H](C)Oc3ccc(NS(=O)(=O)c4ccccc4)cc3C(=O)N([C@H](C)CO)C[C@@H]2C)cc1	none (no result: IDH1 R132H inh)
C[C@H](CO)N1C[C@H](C)[C@H](CN(C)C(=O)Nc2ccc(F)cc2)OCCCC[C@H](C)Oc2ccc(NC(=O)c3ccccc3)cc2C1=O	T cruzi growth-1 inconclusive | T cruzi growth-2 106.7 | T cruzi growth-3 inactive | NIH3T3 tox inactive | NIH3T3 tox 2 inactive
C[C@H](CO)N1C[C@H](C)[C@H](CN(C)S(=O)(=O)c2cccs2)Oc2ncc(-c3cccc(C(F)(F)F)c3)cc2C1=O	T cruzi growth-1 106 | T cruzi growth-2 103 | T cruzi growth-3 inactive | NIH3T3 tox inactive | NIH3T3 tox 2 27
Cc1c(Br)ccc(NC(=O)CSc2nnnn2-c2ccccc2)c1C	none (no result: Pf Dd2 inh, GASC1 inh, T cruzi growth-1)
COc1cccc(-c2ccc([C@@H]3[C@H](C#N)N(C(=O)Cc4ccccc4)[C@H]3CO)cc2)c1	T cruzi growth-1 inconclusive (no result: IDH1 R132H inh) | T cruzi growth-2 110.9 | T cruzi growth-3 inactive | NIH3T3 tox inactive | NIH3T3 tox 2 33.0
Cc1ccc(S(=O)(=O)N(C)C[C@@H]2Oc3cc(C#Cc4ccccc4)ccc3S(=O)(=O)N([C@@H](C)CO)C[C@@H]2C)cc1	none (no result: T cruzi growth-1)
CC(C)NC(=O)N(C)C[C@@H]1Oc2c(NC(=O)Nc3ccc(C(F)(F)F)cc3)cccc2C(=O)N([C@@H](C)CO)C[C@H]1C	none (no result: IDH1 R132H inh)
Cc1ccc(OCCSc2n[nH]c3nc4ccccc4n23)cc1	none (no result: Pf Dd2 inh, GASC1 inh, T cruzi growth-1)
COc1ccc(S(=O)(=O)Nc2ccc3c(c2)C(=O)N([C@H](C)CO)C[C@H](C)[C@H](CN(C)Cc2ccc(-c4ccccc4)cc2)O3)cc1	none
COc1ccc(CN(C)C[C@H]2OCCCC[C@H](C)Oc3ccc(NC(=O)Nc4ccccc4)cc3C(=O)N([C@@H](C)CO)C[C@H]2C)cc1	T cruzi growth-1 inconclusive (no result: IDH1 R132H inh) | T cruzi growth-2 109.1 | T cruzi growth-3 inactive | NIH3T3 tox inactive | NIH3T3 tox 2 34.4
COc1ccc(S(=O)(=O)N(C)C[C@H]2Oc3cc(C4=CCCC4)ccc3S(=O)(=O)N([C@@H](C)CO)C[C@H]2C)cc1	T cruzi growth-1 121.6 | T cruzi growth-2 101.5 | T cruzi growth-3 105.0 | NIH3T3 tox 45.5 | NIH3T3 tox 2 54.5
CC(C)CC#Cc1ccc2c(c1)O[C@@H](CN(C)Cc1ccccn1)[C@@H](C)CN([C@H](C)CO)S2(=O)=O	T cruzi growth-1 109 | T cruzi growth-2 106 | T cruzi growth-3 inactive | NIH3T3 tox inactive | NIH3T3 tox 2 104
Cc1ccc(S(=O)(=O)Nc2ccc3c(c2)C(=O)N([C@@H](C)CO)C[C@@H](C)[C@H](CN(C)C(=O)Nc2ccc(F)cc2)OCCCC[C@@H](C)O3)cc1	T cruzi growth-1 inconclusive | T cruzi growth-2 101 | T cruzi growth-3 inactive | NIH3T3 tox inactive | NIH3T3 tox 2 inactive

Assay outcomes deposited in PubChem by Broad Institute.
